Measurements reported in the M2OR odorant receptor database.

Columns and labels:
Details in all cases: stereoisomer not certain
OR1N1 (Homo sapiens) = target: T1, OR1N1 (Homo sapiens) (UniProt Q8NGS0)
T1 sequence (whole entry): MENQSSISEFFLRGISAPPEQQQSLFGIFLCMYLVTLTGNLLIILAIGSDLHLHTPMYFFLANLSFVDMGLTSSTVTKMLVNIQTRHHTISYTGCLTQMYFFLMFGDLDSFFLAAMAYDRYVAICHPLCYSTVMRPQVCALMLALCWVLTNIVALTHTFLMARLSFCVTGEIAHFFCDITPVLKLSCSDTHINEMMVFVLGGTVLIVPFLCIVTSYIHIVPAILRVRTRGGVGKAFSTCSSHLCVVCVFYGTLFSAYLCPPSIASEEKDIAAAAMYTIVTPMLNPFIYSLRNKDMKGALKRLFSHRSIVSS
In short: (§1)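 Each receptor–molecule pair is labelled responsive or non-responsive (inactive) according to whether the original authors judged the measured signal statistically different from baseline. The data were taken from the main text and supplementary material of published papers and checked for typos and inconsistencies. Assay methods differed by source, with transient luciferase assays in mammalian cell lines being common.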

OR1N2 = tested on: OR1N2
Chain of OR1N2 (as listed by the source): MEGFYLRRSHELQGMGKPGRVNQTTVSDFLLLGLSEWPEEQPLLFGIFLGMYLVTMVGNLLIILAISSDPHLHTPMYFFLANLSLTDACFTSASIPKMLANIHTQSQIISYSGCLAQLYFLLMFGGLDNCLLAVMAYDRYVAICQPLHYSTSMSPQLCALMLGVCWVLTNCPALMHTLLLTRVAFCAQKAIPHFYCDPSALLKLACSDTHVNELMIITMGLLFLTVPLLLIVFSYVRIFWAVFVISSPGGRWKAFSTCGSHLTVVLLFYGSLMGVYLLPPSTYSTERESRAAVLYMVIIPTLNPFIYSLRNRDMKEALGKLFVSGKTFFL
In short: as §1

OR1P1 (Homo sapiens) = OR1P1 (Homo sapiens) (UniProt Q8NH06)
Chain of OR1P1 (Homo sapiens) (Q8NH06 whole entry K185A): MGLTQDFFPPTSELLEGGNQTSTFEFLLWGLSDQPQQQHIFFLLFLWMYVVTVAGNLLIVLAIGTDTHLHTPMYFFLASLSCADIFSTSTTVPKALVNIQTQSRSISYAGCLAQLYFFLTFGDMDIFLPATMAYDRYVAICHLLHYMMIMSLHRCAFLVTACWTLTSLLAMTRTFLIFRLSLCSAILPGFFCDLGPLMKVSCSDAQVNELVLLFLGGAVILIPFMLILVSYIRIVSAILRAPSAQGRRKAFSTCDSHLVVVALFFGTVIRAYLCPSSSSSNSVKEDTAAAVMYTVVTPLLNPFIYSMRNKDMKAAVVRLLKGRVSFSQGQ
In short: as §1

OR1Q1 (Homo sapiens) = OR1Q1 (Homo sapiens) (UniProt Q15612)
Chain of OR1Q1 (Homo sapiens) (Q15612 whole entry): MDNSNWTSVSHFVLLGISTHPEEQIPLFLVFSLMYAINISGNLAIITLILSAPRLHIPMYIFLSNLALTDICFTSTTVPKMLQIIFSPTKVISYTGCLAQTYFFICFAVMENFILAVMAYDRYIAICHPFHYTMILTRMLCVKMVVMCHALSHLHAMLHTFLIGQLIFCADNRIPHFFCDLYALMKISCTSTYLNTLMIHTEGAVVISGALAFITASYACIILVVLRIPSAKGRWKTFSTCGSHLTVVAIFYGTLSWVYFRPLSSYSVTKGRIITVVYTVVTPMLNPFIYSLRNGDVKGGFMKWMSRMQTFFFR
In short: as §1

OR1S1 (Homo sapiens) = OR1S1 (Homo sapiens) (UniProt Q8NH92)
Chain of OR1S1 (Homo sapiens) (Q8NH92 whole entry): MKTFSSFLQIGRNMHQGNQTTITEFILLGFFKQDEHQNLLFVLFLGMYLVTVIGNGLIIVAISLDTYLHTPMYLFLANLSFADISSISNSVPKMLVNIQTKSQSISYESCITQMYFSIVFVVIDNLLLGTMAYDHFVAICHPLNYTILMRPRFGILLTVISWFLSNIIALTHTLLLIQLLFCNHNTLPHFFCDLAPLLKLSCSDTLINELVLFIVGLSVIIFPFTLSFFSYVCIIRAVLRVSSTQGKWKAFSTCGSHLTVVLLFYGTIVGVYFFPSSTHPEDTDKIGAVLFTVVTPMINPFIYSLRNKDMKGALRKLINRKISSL
In short: as §1

OR1S2 (Homo sapiens) = OR1S2 (Homo sapiens) (UniProt Q8NGQ3)
Chain of OR1S2 (Homo sapiens) (Q8NGQ3 whole entry): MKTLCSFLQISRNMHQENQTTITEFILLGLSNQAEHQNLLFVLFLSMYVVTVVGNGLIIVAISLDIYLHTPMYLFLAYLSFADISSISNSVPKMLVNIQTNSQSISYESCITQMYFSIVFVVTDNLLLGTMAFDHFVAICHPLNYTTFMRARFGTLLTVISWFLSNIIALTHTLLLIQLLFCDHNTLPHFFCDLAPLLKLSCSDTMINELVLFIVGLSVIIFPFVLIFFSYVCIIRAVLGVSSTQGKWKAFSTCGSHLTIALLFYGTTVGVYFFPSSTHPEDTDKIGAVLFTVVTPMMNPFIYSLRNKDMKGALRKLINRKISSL
In short: as §1

OR2A1 (Homo sapiens) = target: T2, OR2A1 (Homo sapiens) (UniProt Q8NGT9)
T2 sequence (whole entry): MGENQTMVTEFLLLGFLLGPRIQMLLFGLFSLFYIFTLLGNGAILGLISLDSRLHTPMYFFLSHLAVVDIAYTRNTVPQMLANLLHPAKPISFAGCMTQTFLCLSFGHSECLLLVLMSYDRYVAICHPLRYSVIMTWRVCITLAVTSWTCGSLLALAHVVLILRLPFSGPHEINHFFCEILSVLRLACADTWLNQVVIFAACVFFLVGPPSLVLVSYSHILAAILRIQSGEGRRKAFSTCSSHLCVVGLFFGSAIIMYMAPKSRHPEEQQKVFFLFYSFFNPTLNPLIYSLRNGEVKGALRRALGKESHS
In short: as §1

OR2A12 (Homo sapiens) = OR2A12 (Homo sapiens) (UniProt Q8NGT7)
Chain of OR2A12 (Homo sapiens) (Q8NGT7 whole entry): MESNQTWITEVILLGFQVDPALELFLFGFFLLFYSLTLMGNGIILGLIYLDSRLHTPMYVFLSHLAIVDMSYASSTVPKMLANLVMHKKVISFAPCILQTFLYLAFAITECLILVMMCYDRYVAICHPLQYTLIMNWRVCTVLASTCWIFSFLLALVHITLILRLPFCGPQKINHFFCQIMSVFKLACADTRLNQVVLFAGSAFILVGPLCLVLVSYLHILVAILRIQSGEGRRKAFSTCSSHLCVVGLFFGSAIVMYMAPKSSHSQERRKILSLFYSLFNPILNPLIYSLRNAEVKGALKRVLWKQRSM
In short: as §1

OR2A14 (Homo sapiens) = OR2A14 (Homo sapiens) (UniProt Q96R47)
Chain of OR2A14 (Homo sapiens) (Q96R47 whole entry): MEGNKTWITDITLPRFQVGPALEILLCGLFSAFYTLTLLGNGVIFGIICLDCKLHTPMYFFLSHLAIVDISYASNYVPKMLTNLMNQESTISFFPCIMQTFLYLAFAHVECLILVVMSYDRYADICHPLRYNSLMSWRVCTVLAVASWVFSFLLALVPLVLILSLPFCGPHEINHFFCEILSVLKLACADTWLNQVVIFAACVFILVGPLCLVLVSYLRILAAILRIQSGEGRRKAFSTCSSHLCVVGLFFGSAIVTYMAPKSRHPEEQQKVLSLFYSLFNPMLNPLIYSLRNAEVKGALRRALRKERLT
In short: as §1

OR2A2 (Homo sapiens) = OR2A2 (Homo sapiens) (UniProt Q6IF42)
Chain of OR2A2 (Homo sapiens) (Q6IF42 whole entry): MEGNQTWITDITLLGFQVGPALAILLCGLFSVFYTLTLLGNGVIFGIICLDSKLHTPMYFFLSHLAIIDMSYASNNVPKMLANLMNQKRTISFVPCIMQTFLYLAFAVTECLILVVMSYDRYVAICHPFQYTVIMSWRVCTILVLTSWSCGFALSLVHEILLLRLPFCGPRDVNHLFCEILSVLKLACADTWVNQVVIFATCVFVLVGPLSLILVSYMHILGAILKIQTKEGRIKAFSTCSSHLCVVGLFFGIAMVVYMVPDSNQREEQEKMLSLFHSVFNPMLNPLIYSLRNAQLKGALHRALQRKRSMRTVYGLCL
In short: as §1

OR2A25 (Homo sapiens) = OR2A25 (Homo sapiens) (UniProt A4D2G3)
Chain of OR2A25 (Homo sapiens) (A4D2G3 whole entry): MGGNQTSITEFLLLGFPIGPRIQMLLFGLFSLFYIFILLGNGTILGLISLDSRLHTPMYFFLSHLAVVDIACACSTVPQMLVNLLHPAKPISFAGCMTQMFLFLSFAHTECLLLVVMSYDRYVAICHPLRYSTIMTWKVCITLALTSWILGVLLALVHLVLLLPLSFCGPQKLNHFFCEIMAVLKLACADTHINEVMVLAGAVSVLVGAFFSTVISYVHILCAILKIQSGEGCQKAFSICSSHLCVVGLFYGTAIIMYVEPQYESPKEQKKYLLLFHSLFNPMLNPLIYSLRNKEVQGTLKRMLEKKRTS
In short: as §1

OR2A4 (Homo sapiens) = OR2A4 (Homo sapiens) (UniProt O95047)
Chain of OR2A4 (Homo sapiens) (O95047 whole entry): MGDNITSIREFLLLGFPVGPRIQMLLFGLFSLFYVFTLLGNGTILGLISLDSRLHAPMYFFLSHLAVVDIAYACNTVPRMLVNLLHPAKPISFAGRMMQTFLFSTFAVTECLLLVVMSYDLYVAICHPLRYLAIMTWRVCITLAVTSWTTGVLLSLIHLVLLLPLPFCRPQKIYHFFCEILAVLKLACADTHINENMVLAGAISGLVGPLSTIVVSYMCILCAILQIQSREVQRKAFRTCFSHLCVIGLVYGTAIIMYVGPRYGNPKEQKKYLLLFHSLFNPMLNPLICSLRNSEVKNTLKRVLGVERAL
In short: as §1

OR2A5 (Homo sapiens) = OR2A5 (Homo sapiens) (UniProt Q96R48)
Chain of OR2A5 (Homo sapiens) (Q96R48 whole entry): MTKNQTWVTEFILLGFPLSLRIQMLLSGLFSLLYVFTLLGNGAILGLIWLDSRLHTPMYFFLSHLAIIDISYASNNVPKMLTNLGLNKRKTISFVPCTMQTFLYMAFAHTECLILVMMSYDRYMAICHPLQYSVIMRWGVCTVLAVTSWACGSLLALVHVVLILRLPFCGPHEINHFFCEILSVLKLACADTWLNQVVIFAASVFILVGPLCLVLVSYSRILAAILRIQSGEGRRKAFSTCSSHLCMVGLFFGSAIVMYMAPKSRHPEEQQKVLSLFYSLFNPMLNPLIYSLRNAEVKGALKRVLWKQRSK
In short: as §1

OR1N2 W37R = tested on: OR1N2 W37R
Chain of OR1N2 W37R (as listed by the source, stated change not applied): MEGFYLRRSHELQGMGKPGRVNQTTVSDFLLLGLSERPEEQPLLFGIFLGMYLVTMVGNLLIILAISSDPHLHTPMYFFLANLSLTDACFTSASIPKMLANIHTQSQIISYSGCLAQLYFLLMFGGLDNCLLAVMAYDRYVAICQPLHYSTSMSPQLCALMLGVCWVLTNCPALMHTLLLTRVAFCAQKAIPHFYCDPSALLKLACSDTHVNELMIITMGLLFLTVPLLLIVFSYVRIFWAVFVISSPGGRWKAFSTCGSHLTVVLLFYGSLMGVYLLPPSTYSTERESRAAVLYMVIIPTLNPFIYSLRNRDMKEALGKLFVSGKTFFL
In short: as §1

OR1Q1 = tested on: OR1Q1
Chain of OR1Q1 (as listed by the source): as the sequence (Q15612 whole entry) above, with Q24R, I163M counted along it
In short: as §1

OR1S2 E17G = tested on: OR1S2 E17G
Chain of OR1S2 E17G (as listed by the source, stated change not applied): as the sequence (Q8NGQ3 whole entry) above, with E17G counted along it
In short: as §1

OR1S2 V225T G240R = tested on: OR1S2 V225T G240R
In short: as §1

OR2A1 S168C = tested on: OR2A1 S168C
Chain of OR2A1 S168C (as listed by the source, stated change not applied): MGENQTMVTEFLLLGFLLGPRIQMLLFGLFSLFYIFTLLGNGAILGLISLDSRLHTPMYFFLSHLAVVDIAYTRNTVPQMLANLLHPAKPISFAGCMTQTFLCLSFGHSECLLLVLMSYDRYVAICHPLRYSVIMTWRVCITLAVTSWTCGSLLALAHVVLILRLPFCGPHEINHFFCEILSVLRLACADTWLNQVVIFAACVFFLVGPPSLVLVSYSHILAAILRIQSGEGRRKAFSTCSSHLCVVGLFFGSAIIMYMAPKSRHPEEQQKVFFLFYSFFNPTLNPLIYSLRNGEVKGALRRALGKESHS
In short: as §1

OR2A1 T73A R74C S168C = tested on: OR2A1 T73A R74C S168C
In short: as §1

OR2A2 = tested on: OR2A2
Chain of OR2A2 (as listed by the source): as the sequence (Q6IF42 whole entry) above, with F280L counted along it
In short: as §1

Measured: odorant receptor agonist call

Cc1c([N+](=O)[O-])c(C)c([N+](=O)[O-])c(C(C)(C)C)c1[N+](=O)[O-]
not listed: OR1N2 W37R | OR1Q1 | OR1S2 E17G | OR1S2 V225T G240R | OR2A1 S168C | OR2A1 T73A R74C S168C | OR2A2
inactive: all other assays above

c1ccncc1
inactive: OR1N1 (Homo sapiens)

C=CCOC(=O)Cc1ccccc1
not listed: OR1P1 (Homo sapiens)
inactive: all other assays above

Cc1cccc(C)c1
inactive: OR2A1 (Homo sapiens)

COc1ccc(C=O)cc1
inactive: OR2A1 (Homo sapiens)
